From ChEMBL document CHEMBL1146554, “Antioxidative meroterpenoids from the brown alga Cystoseira crinita” (J Nat Prod, 2003)
≈ marks a conversion by molar mass, not a printed value. Calls of active or inactive are those of the source. The calls are words filed in the database; no cut-off is given here.

Assays:
[1] = system: Radical scavenging activity; assay: Antioxidant activity assessed as DPPH radical scavenging activity at 6 uM after 30 mins; format: functional
Method in brief: (§1)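 Samples in EtOH (100 µL) mixed with 25 µL of 1 mM DPPH in EtOH plus 75 µL EtOH, then shaken briefly. Kept 30 min at room temperature in the dark. Absorbance read at 517 nm. % scavenging calculated against control, with blank and sample-blank corrections.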

[2] = system: Radical scavenging activity; assay: Antioxidant activity assessed as DPPH radical scavenging activity at 23 uM after 30 mins; format: functional; method in brief: as §1
[3] = system: Radical scavenging activity; assay: Antioxidant activity assessed as DPPH radical scavenging activity at 58 uM after 30 mins; format: functional; method in brief: as §1
[4] = system: Radical scavenging activity; assay: Antioxidant activity assessed as DPPH radical scavenging activity at 115 uM after 30 mins; format: functional; method in brief: as §1
[5] = system: Radical scavenging activity; assay: Antioxidant activity assessed as DPPH radical scavenging activity at 230 uM after 30 mins; format: functional; method in brief: as §1
[6] = ABTS radical scavenging activity assessed as trolox equivalents by TEAC assay; format: physicochemical
Method in brief: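 ABTS radical cation made by passing ABTS in PBS through manganese dioxide, then filtered (0.2 µm). Diluted in 5 mM PBS pH 7.4 to A734 0.700 and preincubated 2 h at room temperature. 1 mL radical mixed with 200 µL ethanolic sample, vortexed 30 s, centrifuged. A734 of lower phase read exactly 2 min after mixing. PBS and ethanol blanks included. Trolox standards used; value is mM Trolox equivalent to 1.0 mM compound.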

[7] = Superoxide radical scavenging activity assessed as trolox equivalents by photochemiluminescence assay
Method in brief: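 Photochemiluminescence with luminol acting as photosensitizer and detection reagent, generating superoxide. Mix of 2.29 mL reagent 1 (solvent/diluent), 200 µL buffer reagent, 25 µL photosensitizer and 10 µL sample in ethanol or Trolox standard in water. Antioxidant capacity taken from the integral under the curve and expressed as Trolox equivalents.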

[8] = Antioxidant activity assessed as inhibition of FeSO4-induced lipid peroxidation at 8 uM by TBARS assay; format: functional
Method in brief: (§2)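 Linolenic acid methyl ester oxidized under FeSO4 catalysis in 50 mM phosphate buffer pH 7.2 at 50 °C. BHT in ethanol added to stop further oxidation. TBARS developed with trichloroacetic and thiobarbituric acid, 60 °C for 30 min. Read A532 minus A600 background. % inhibition calculated versus uninhibited control, with blank and sample-blank corrections.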

[9] = Antioxidant activity assessed as inhibition of FeSO4-induced lipid peroxidation at 16 uM by TBARS assay; format: functional; method in brief: as §2
[10] = Antioxidant activity assessed as inhibition of FeSO4-induced lipid peroxidation at 33 uM by TBARS assay; format: functional; method in brief: as §2
[11] = Antioxidant activity assessed as inhibition of FeSO4-induced lipid peroxidation at 82 uM by TBARS assay; format: functional; method in brief: as §2
[12] = Antioxidant activity assessed as inhibition of FeSO4-induced lipid peroxidation at 164 uM by TBARS assay; format: functional; method in brief: as §2
[13] = Cytotoxicity against human HM02 cells; format: functional
Method in brief: (§3)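 Cytotoxicity tested on HM02 gastric adenocarcinoma, HepG2 hepatocellular carcinoma and MCF7 breast adenocarcinoma lines following NCI standards.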

HepG2 [14] = assay: Cytotoxicity against human HepG2 cells; format: functional; method in brief: as §3
MCF7 = assay: Cytotoxicity against human MCF7 cells; format: functional; method in brief: as §3
HepG2 [15] = assay: Cytotoxicity against human HepG2 cells at 10 ug/ml; format: functional; conditions: read-out: GI
Priestia megaterium = assay: Antimicrobial activity against Bacillus megaterium at 50 ug/disk by agar diffusion assay; format: functional, organism-based
Method in brief: (§4)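 Agar diffusion assay with discs loaded at 50 µg/disk, run against the bacteria, fungi and the green microalga Chlorella fusca.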

Escherichia coli = assay: Antimicrobial activity against Escherichia coli at 50 ug/disk by agar diffusion assay; format: functional, organism-based; method in brief: as §4
Microbotryum violaceum = assay: Antimicrobial activity against Microbotryum violaceum at 50 ug/disk by agar diffusion assay; format: functional, organism-based; method in brief: as §4
[16] = system: Aspergillus pseudoglaucus; assay: Antimicrobial activity against Eurotium repens at 50 ug/disk by agar diffusion assay; format: functional, organism-based; method in brief: as §4
Mycotypha microspora = assay: Antimicrobial activity against Mycotypha microspora at 50 ug/disk by agar diffusion assay; format: functional, organism-based; method in brief: as §4
[Chlorella] fusca = Antimicrobial activity against 'Chlorella' fusca at 50 ug/disk by agar diffusion assay; format: functional, organism-based; conditions: Scenedesmus fuscus; method in brief: as §4
[17] = target: Human immunodeficiency virus type 1 reverse transcriptase (Human immunodeficiency virus 1) (UniProt Q72547); assay: Inhibition of HIV1 reverse transcriptase at 66 ug/ml by ELISA
Method in brief: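 HIV-1 RT activity inhibition measured by ELISA with the test compound at 66 µg/mL.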

[18] = system: Radical scavenging activity; assay: Antioxidant activity assessed as DPPH radical scavenging activity at 12 uM after 30 mins; format: functional; method in brief: as §1

Question: What does the source list for `C/C(=C/CC/C(C)=C/CC/C(C)=C/C(=O)C/C(C)=C/Cc1cc(O)cc(C)c1O)CO`?
Answer: Activity [1]: 8%; Activity [2]: 25.1%; Activity [3]: 64.8%; Activity [4]: 96.1%; Activity [5]: 96.4%; Activity [6]: 0.09 mmol/L; Activity [7]: 0.59 mmol/L; inhibition [8]: 10.6%; inhibition [9]: 14.8%; inhibition [10]: 32.1%; inhibition [11]: 67.2%; inhibition [12]: 73.7%; GI50 [13]: 2.3 µg/mL (≈ 5.39 µM); LC50 [13]: > 10 µg/mL; TGI [13]: 7.4 µg/mL (≈ 17.3 µM); GI50 (HepG2 [14]): 7.1 µg/mL (≈ 16.6 µM); LC50 (HepG2 [14]): > 10 µg/mL; TGI (HepG2 [14]): > 10 µg/mL; GI50 (MCF7): 2.2 µg/mL (≈ 5.16 µM); LC50 (MCF7): > 10 µg/mL; TGI (MCF7): 5.1 µg/mL (≈ 12 µM); inhibition of growth at 10 µg/mL (HepG2 [15]): 86%; Activity (Priestia megaterium): inactive; Activity (Escherichia coli): inactive; Activity (Microbotryum violaceum): inactive; Activity [16]: inactive; Activity (Mycotypha microspora): inactive; Activity ([Chlorella] fusca): inactive; Activity [17]: inactive; Activity [18]: 12.3%

Question: Which Activity [1] does the source give for `C/C(=C/C(=O)C/C(C)=C/Cc1cc(O)cc(C)c1O)CC/C=C(\C)Cc1cc(C)co1` here?
Answer: Its Activity is 5.9%.

Question: What about the Activity [2] of the same molecule?
Answer: Its Activity is 22.1%.

Question: And the Activity [3]?
Answer: Its Activity is 56.7%.

Question: And the Activity [4]?
Answer: Its Activity is 95.7%.

Question: What about the Activity [5] of the same molecule?
Answer: The Activity was 95.8%.

Question: What about the Activity [6] of the same molecule?
Answer: The Activity was 0.28 mmol/L.

Question: What about the Activity [7] of the same molecule?
Answer: Its Activity is 0.79 mmol/L.

Question: And the inhibition [8]?
Answer: The inhibition was 16.4%.

Question: And the inhibition [9]?
Answer: The inhibition was 25.2%.

Question: What about the inhibition [10] of the same molecule?
Answer: The inhibition was 38.9%.

Question: And the inhibition [11]?
Answer: Its inhibition is 66.6%.

Question: What about the inhibition [12] of the same molecule?
Answer: The inhibition was 74.6%.

Question: What about the GI50 [13] of the same molecule?
Answer: Its GI50 is 0.9 µg/mL (≈ 2.13 µM).

Question: What about the LC50 [13] of the same molecule?
Answer: Its LC50 is 4.6 µg/mL (≈ 10.9 µM).

Question: And the TGI [13]?
Answer: Its TGI is 2 µg/mL (≈ 4.73 µM).

Question: What about the GI50 (HepG2 [14]) of the same molecule?
Answer: The GI50 was 1.7 µg/mL (≈ 4.02 µM).

Question: What about the LC50 (HepG2 [14]) of the same molecule?
Answer: The LC50 was over 10 µg/mL.

Question: What about the TGI (HepG2 [14]) of the same molecule?
Answer: Its TGI is 5 µg/mL (≈ 11.8 µM).

Question: And the GI50 (MCF7)?
Answer: The GI50 was 0.9 µg/mL (≈ 2.13 µM).

Question: What about the LC50 (MCF7) of the same molecule?
Answer: Its LC50 is 3.6 µg/mL (≈ 8.52 µM).

Question: And the TGI (MCF7)?
Answer: Its TGI is 1.7 µg/mL (≈ 4.02 µM).

Question: And the Activity (Priestia megaterium)?
Answer: Its Activity is “inactive”.

Question: And the Activity (Escherichia coli)?
Answer: Its Activity is “inactive”.

Question: What about the Activity (Microbotryum violaceum) of the same molecule?
Answer: Its Activity is “inactive”.

Question: What about the Activity [16] of the same molecule?
Answer: Its Activity is “inactive”.

Question: And the Activity (Mycotypha microspora)?
Answer: Its Activity is “inactive”.

Question: And the Activity ([Chlorella] fusca)?
Answer: Its Activity is “inactive”.

Question: And the Activity [18]?
Answer: Its Activity is 11%.

Question: What does the source list for `C/C(=C\C(=O)C/C(C)=C/Cc1cc(O)cc(C)c1O)CC/C=C(\C)Cc1cc(C)co1`?
Answer: Activity [1]: 8%; Activity [2]: 24.9%; Activity [3]: 65.4%; Activity [4]: 95.2%; Activity [5]: 95.4%; Activity [6]: 0.08 mmol/L; Activity [7]: 1.06 mmol/L; inhibition [8]: 15.1%; inhibition [9]: 25.8%; inhibition [10]: 41.2%; inhibition [11]: 69.3%; inhibition [12]: 74.9%; GI50 [13]: 0.3 µg/mL (≈ 0.71 µM); LC50 [13]: 3.4 µg/mL (≈ 8.05 µM); TGI [13]: 0.6 µg/mL (≈ 1.42 µM); GI50 (HepG2 [14]): 1.8 µg/mL (≈ 4.26 µM); LC50 (HepG2 [14]): > 10 µg/mL; TGI (HepG2 [14]): 4 µg/mL (≈ 9.47 µM); GI50 (MCF7): 1.3 µg/mL (≈ 3.08 µM); LC50 (MCF7): 3.7 µg/mL (≈ 8.76 µM); TGI (MCF7): 2.1 µg/mL (≈ 4.97 µM); Activity (Priestia megaterium): inactive; Activity (Escherichia coli): inactive; Activity (Microbotryum violaceum): inactive; Activity [16]: inactive; Activity (Mycotypha microspora): inactive; Activity ([Chlorella] fusca): inactive; Activity [18]: 12.5%

Question: For `C/C(=C/CC/C(C)=C/CC/C(C)=C\C(=O)C/C(C)=C/Cc1cc(O)cc(C)c1O)CO`, which Activity [1] is on record?
Answer: The Activity was 9.1%.

Question: What about the Activity [2] of the same molecule?
Answer: Its Activity is 31.2%.

Question: And the Activity [3]?
Answer: The Activity was 80.1%.

Question: And the Activity [4]?
Answer: Its Activity is 96%.

Question: And the Activity [5]?
Answer: The Activity was 96.7%.

Question: And the Activity [6]?
Answer: Its Activity is 0.09 mmol/L.

Question: What about the Activity [7] of the same molecule?
Answer: Its Activity is 0.51 mmol/L.

Question: What about the inhibition [8] of the same molecule?
Answer: Its inhibition is 12%.

Question: What about the inhibition [9] of the same molecule?
Answer: The inhibition was 18.3%.

Question: And the inhibition [10]?
Answer: The inhibition was 31.5%.

Question: And the inhibition [11]?
Answer: The inhibition was 69.8%.

Question: And the inhibition [12]?
Answer: The inhibition was 73.4%.

Question: What about the GI50 [13] of the same molecule?
Answer: Its GI50 is 1.8 µg/mL (≈ 4.22 µM).

Question: And the LC50 [13]?
Answer: Its LC50 is over 10 µg/mL.

Question: And the TGI [13]?
Answer: Its TGI is 6 µg/mL (≈ 14.1 µM).

Question: And the GI50 (HepG2 [14])?
Answer: The GI50 was 6.8 µg/mL (≈ 15.9 µM).

Question: And the LC50 (HepG2 [14])?
Answer: Its LC50 is over 10 µg/mL.

Question: And the TGI (HepG2 [14])?
Answer: Its TGI is over 10 µg/mL.

Question: What about the GI50 (MCF7) of the same molecule?
Answer: The GI50 was 1.8 µg/mL (≈ 4.22 µM).

Question: And the LC50 (MCF7)?
Answer: The LC50 was over 10 µg/mL.

Question: And the TGI (MCF7)?
Answer: The TGI was 4 µg/mL (≈ 9.38 µM).

Question: And the inhibition of growth at 10 µg/mL (HepG2 [15])?
Answer: The inhibition of growth at 10 µg/mL was 87%.

Question: What about the Activity (Priestia megaterium) of the same molecule?
Answer: Its Activity is “inactive”.

Question: What about the Activity (Escherichia coli) of the same molecule?
Answer: Its Activity is “inactive”.

Question: What about the Activity (Microbotryum violaceum) of the same molecule?
Answer: Its Activity is “inactive”.

Question: What about the Activity [16] of the same molecule?
Answer: Its Activity is “inactive”.

Question: And the Activity (Mycotypha microspora)?
Answer: The Activity was “inactive”.

Question: And the Activity ([Chlorella] fusca)?
Answer: The Activity was “inactive”.

Question: And the Activity [17]?
Answer: Its Activity is “inactive”.

Question: And the Activity [18]?
Answer: Its Activity is 15.2%.
